Experimental data as given in ChEMBL document CHEMBL4138271, “Crystal Structures and Human Leukemia Cell Apoptosis Inducible Activities of Parthenolide Analogues Isolated from Piptocoma rufescens” (J Nat Prod, 2018).
pIC50: −log10 of the molar value. Active and inactive are the calls of the source. The calls are words filed in the database; no cut-off is given here.

Columns and labels:
[1] = test system: MOLM-13; assay: Induction of apoptosis in human MOLM13 cells assessed as caspase-3 activation at 10 nM after 72 hrs by immunoblotting analysis; type: functional, cell-based
Outline: (§1)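 MOLM-13 cells treated 72 h with test compounds at 10 μM or PKC412 at 10 nM. Cells washed in ice-cold PBS, lysed at 10^8 cells/mL in NP-40 hypertonic buffer (pH 7.5) with protease/phosphatase inhibitors, then run on SDS-PAGE and PVDF. Blots probed 12 h with rabbit monoclonal cleaved caspase-3 (Asp175), β-actin as loading control. Representative of three independent experiments.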

[2] = test system: EOL1; assay: Induction of apoptosis in human EOL-1 cells assessed as caspase-3 activation at 10 nM after 72 hrs by immunoblotting analysis; type: functional, cell-based
Outline: (§2)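 EOL-1 cells (RPMI 1640, 10% FBS, 37 °C, 5% CO2) exposed 72 h; compounds at 10 μM, PKC412 at 10 nM. Harvested, PBS-washed, lysed in hypertonic NP-40 buffer with protease/phosphatase inhibitors; SDS-PAGE, PVDF transfer, rabbit monoclonal cleaved caspase-3 (Asp175) antibody 12 h, secondary 1 h, chemiluminescent detection; β-actin loading control. Representative blots of three independent experiments.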

[3] = test system: MOLM-13; assay: Induction of apoptosis in human MOLM13 cells assessed as late apoptotic cells at 0.56 uM after 24 hrs by Annexin-V FITC/7-AAD staining based flow cytometric method (reference value: 1.43%); type: functional
[4] = test system: MOLM-13; assay: Induction of apoptosis in human MOLM13 cells assessed as necrotic cells at 2.8 uM after 24 hrs by Annexin-V FITC/7-AAD staining based flow cytometric method (reference value: 0%); type: functional
[5] = test system: EOL1; assay: Induction of apoptosis in human EOL-1 cells assessed as live cells at 2.8 uM after 24 hrs by Annexin-V FITC/7-AAD staining based flow cytometric method (reference value: 97.5%); type: functional
[6] = test system: EOL1; assay: Induction of apoptosis in human EOL-1 cells assessed as necrotic cells at 2.8 uM after 24 hrs by Annexin-V FITC/7-AAD staining based flow cytometric method (reference value: 0.032%); type: functional
[7] = test system: MOLM-13; assay: Induction of apoptosis in human MOLM13 cells assessed as caspase-3 activation at 10 uM after 72 hrs by immunoblotting analysis; type: functional, cell-based; outline: as §1
[8] = test system: MOLM-13; assay: Induction of apoptosis in human MOLM13 cells assessed as necrotic cells at 0.56 uM after 24 hrs by Annexin-V FITC/7-AAD staining based flow cytometric method (reference value: 0%); type: functional
[9] = test system: MOLM-13; assay: Induction of apoptosis in human MOLM13 cells assessed as late apoptotic cells at 1.1 uM after 24 hrs by Annexin-V FITC/7-AAD staining based flow cytometric method (reference value: 1.43%); type: functional
[10] = target: Transcription factor p65 (Homo sapiens) (UniProt Q04206); assay: Inhibition of NFkappaB p65 in human EOL-1 cells at 10 uM after 72 hrs by immunoblotting method; type: cell-based
Outline: (§3)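 MOLM-13 or EOL-1 cells treated 72 h at 10 μM. Cells washed in ice-cold PBS and lysed in hypertonic NP-40 buffer (10 mM HEPES pH 7.5, 0.5 M NaCl) with protease/phosphatase inhibitors. Protein measured by BCA; SDS-PAGE onto PVDF. Probed 12 h with rabbit monoclonal NF-κB-p65 antibody, goat β-actin as loading control, then chemiluminescence. Blots representative of three independent experiments.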

[11] = test system: EOL1; assay: Induction of apoptosis in human EOL-1 cells assessed as early apoptotic cells at 0.56 uM after 24 hrs by Annexin-V FITC/7-AAD staining based flow cytometric method (reference value: 1.94%); type: functional
[12] = test system: MOLM-13; assay: Induction of apoptosis in human MOLM13 cells assessed as live cells at 2.8 uM after 24 hrs by Annexin-V FITC/7-AAD staining based flow cytometric method (reference value: 86.8%); type: functional
[13] = target: Transcription factor p65 (Homo sapiens) (UniProt Q04206); assay: Inhibition of NFkappaB p65 in human MOLM13 cells at 10 uM after 72 hrs by immunoblotting method; type: cell-based; outline: as §3
[14] = test system: EOL1; assay: Cytotoxicity against human EOL-1 cells after 72 hrs by MTS assay; type: functional, cell-based; settings: EOL1, 72 h
[15] = test system: MOLM-13; assay: Cytotoxicity against human MOLM13 cells after 72 hrs by MTS assay; type: functional, cell-based; settings: MOLM-13, 72 h
[16] = test system: EOL1; assay: Induction of apoptosis in human EOL-1 cells assessed as early apoptotic cells at 1.1 uM after 24 hrs by Annexin-V FITC/7-AAD staining based flow cytometric method (reference value: 1.94%); type: functional
[17] = test system: MOLM-13; assay: Induction of apoptosis in human MOLM13 cells assessed as early apoptotic cells at 2.8 uM after 24 hrs by Annexin-V FITC/7-AAD staining based flow cytometric method (reference value: 11.8%); type: functional
[18] = test system: EOL1; assay: Induction of apoptosis in human EOL-1 cells assessed as necrotic cells at 1.1 uM after 24 hrs by Annexin-V FITC/7-AAD staining based flow cytometric method (reference value: 0.032%); type: functional
[19] = test system: HT-29; assay: Cytotoxicity against human HT-29 cells after 72 hrs by MTS assay; type: functional, cell-based; settings: HT-29, 72 h
[20] = test system: EOL1; assay: Induction of apoptosis in human EOL-1 cells assessed as late apoptotic cells at 1.1 uM after 24 hrs by Annexin-V FITC/7-AAD staining based flow cytometric method (reference value: 0.535%); type: functional
[21] = test system: MOLM-13; assay: Induction of apoptosis in human MOLM13 cells assessed as early apoptotic cells at 1.1 uM after 24 hrs by Annexin-V FITC/7-AAD staining based flow cytometric method (reference value: 11.8%); type: functional
[22] = test system: EOL1; assay: Induction of apoptosis in human EOL-1 cells assessed as late apoptotic cells at 2.8 uM after 24 hrs by Annexin-V FITC/7-AAD staining based flow cytometric method (reference value: 0.535%); type: functional
[23] = test system: EOL1; assay: Induction of apoptosis in human EOL-1 cells assessed as caspase-3 activation at 10 uM after 72 hrs by immunoblotting analysis; type: functional, cell-based; outline: as §2
[24] = test system: MOLM-13; assay: Induction of apoptosis in human MOLM13 cells assessed as live cells at 0.56 uM after 24 hrs by Annexin-V FITC/7-AAD staining based flow cytometric method (reference value: 86.8%); type: functional
[25] = test system: MOLM-13; assay: Induction of apoptosis in human MOLM13 cells assessed as early apoptotic cells at 0.56 uM after 24 hrs by Annexin-V FITC/7-AAD staining based flow cytometric method (reference value: 11.8%); type: functional
[26] = test system: EOL1; assay: Induction of apoptosis in human EOL-1 cells assessed as early apoptotic cells at 2.8 uM after 24 hrs by Annexin-V FITC/7-AAD staining based flow cytometric method (reference value: 1.94%); type: functional
[27] = test system: EOL1; assay: Induction of apoptosis in human EOL-1 cells assessed as late apoptotic cells at 0.56 uM after 24 hrs by Annexin-V FITC/7-AAD staining based flow cytometric method (reference value: 0.535%); type: functional
[28] = test system: MOLM-13; assay: Induction of apoptosis in human MOLM13 cells assessed as late apoptotic cells at 2.8 uM after 24 hrs by Annexin-V FITC/7-AAD staining based flow cytometric method (reference value: 1.43%); type: functional
[29] = test system: MOLM-13; assay: Synergistic antileukemic activity against human MOLM13 cells assessed as concentration required for <= 75% cell survival after 72 hrs in presence of midostaurin by CellTiter 96 AQueous One solution cell proliferation assay; type: functional
[30] = test system: EOL1; assay: Synergistic antileukemic activity against human EOL-1 cells assessed as concentration required for <= 75% cell survival after 72 hrs in presence of midostaurin by CellTiter 96 AQueous One solution cell proliferation assay; type: functional
[31] = test system: EOL1; assay: Induction of apoptosis in human EOL-1 cells assessed as necrotic cells at 0.56 uM after 24 hrs by Annexin-V FITC/7-AAD staining based flow cytometric method (reference value: 0.032%); type: functional
[32] = test system: EOL1; assay: Induction of apoptosis in human EOL-1 cells assessed as live cells at 0.56 uM after 24 hrs by Annexin-V FITC/7-AAD staining based flow cytometric method (reference value: 97.5%); type: functional
[33] = test system: EOL1; assay: Induction of apoptosis in human EOL-1 cells assessed as live cells at 1.1 uM after 24 hrs by Annexin-V FITC/7-AAD staining based flow cytometric method (reference value: 97.5%); type: functional
[34] = test system: MOLM-13; assay: Induction of apoptosis in human MOLM13 cells assessed as live cells at 1.1 uM after 24 hrs by Annexin-V FITC/7-AAD staining based flow cytometric method (reference value: 86.8%); type: functional
[35] = test system: MOLM-13; assay: Induction of apoptosis in human MOLM13 cells assessed as necrotic cells at 1.1 uM after 24 hrs by Annexin-V FITC/7-AAD staining based flow cytometric method (reference value: 0%); type: functional

Sequence of Transcription factor p65 (Homo sapiens) (Q04206 whole entry): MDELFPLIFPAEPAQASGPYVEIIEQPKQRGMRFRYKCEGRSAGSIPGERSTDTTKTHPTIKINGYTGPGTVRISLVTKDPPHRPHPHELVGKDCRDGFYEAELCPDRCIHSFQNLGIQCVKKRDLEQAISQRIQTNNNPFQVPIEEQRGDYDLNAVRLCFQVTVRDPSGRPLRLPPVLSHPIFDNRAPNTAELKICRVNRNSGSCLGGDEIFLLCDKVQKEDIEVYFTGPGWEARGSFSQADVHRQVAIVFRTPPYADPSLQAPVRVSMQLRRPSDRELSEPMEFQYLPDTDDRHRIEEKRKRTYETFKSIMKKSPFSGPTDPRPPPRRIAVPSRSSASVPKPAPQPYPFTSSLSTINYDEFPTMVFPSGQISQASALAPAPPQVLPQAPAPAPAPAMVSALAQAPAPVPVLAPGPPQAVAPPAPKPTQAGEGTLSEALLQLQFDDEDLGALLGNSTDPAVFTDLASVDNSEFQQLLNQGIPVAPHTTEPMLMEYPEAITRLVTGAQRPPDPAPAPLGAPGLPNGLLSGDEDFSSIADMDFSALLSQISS

`CO[C@@H]1[C@H](N(C)C(=O)c2ccccc2)C[C@H]2O[C@]1(C)n1c3ccccc3c3c4c(c5c6ccccc6n2c5c31)C(=O)NC4` was tested, and the Activity [1] was “Active” and the Activity [2] was “Active”.

For `C=C(C)C(=O)O[C@H]1C[C@@]2(C)OC(=CC2=O)/C(CO)=C\[C@H]2OC(=O)C(=C)[C@H]12` [GOIAZENSOLIDE], the Activity [3] was 3.18%, the Activity [4] was 1.96% and the Activity [5] was 0.01%. The Activity [6] was 0.189%, the Activity [7] was “Active” and the Activity [8] was 0.392%. The Activity [9] was 94.6%, the inhibition [10] was “Active” and the Activity [11] was 1.84%. For the same compound, the Activity [12] was 0.135%, the inhibition [13] was “Active” and the pIC50 [14] was 5.96. The pIC50 [15] was 6.07, the Activity [16] was 0.281% and the Activity [17] was 0.203%. It also gave an Activity [18] of 2.4%, a pIC50 [19] of 6.25 and an Activity [20] of 93.3%. The Activity [21] was 0.958%, the Activity [22] was 99.8% and the Activity [23] was “Active”. It also gave an Activity [24] of 81.8%, an Activity [25] of 14.7% and an Activity [26] of 0%. For the same compound, the Activity [27] was 6.18%, the Activity [28] was 97.7% and the Activity [29] was 0.42 µM. For the same compound, the Activity [30] was 0.56 µM, the Activity [31] was 0.306% and the Activity [32] was 91.7%. For the same compound, the Activity [33] was 3.99%, the Activity [34] was 2.54% and the Activity [35] was 1.86%.
